# Hits are enriched below; roughly 3.2% of the tested compounds scored in any of these assays.
# NR2E3 ag-1 – human photoreceptor-specific nuclear receptor agonism; Q9Y5X4; CHO-S Gal4-NCOR/VP16-NR2E3 two-hybrid, luciferase; inhibition of corepressor binding, % at 3.98 µM; hit rate 0.35% among 360,000;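 active = inhibition above the mean of all tested compounds plus 3 SD, cut at about 70% in these data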;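 note: 0% = DMSO with NR2E3 transfected cells and 100% = cells lacking NR2E3 construct; higher means lower luciferase signal from less NR2E3 corepressor binding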
# Target sequence (Q9Y5X4 whole entry, looked up, the tested form may be a part): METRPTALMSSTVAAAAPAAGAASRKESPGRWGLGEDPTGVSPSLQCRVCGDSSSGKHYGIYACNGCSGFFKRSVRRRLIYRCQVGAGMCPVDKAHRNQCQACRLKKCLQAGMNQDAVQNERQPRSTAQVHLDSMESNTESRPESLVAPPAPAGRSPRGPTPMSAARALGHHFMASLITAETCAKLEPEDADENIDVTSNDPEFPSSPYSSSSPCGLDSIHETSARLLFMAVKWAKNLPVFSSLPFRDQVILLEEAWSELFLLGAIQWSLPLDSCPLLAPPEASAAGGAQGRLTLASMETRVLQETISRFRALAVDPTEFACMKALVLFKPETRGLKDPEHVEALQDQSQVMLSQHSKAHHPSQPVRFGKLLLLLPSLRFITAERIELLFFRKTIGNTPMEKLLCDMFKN
# SMARCA2 activ – SMARCA2 function activation, primary screen. activation, % at 9.1 µM. MG213 cells, MMTV-luciferase reporter, dexamethasone, overnight. hit rate 1% among 370,000; in the data active = activation above about 7.8%;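 note: 0% = vehicle wells and 100% = reference activator wells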
# NR2E3 ag-2 – agonists of human nuclear receptor NR2E3; hit rate 0.12% among 320,000; Q9Y5X4; inhibition of corepressor binding, % at 4.78 µM; GST-NR2E3/biotin-RetCOR TR-FRET, 1536-well; AID 2300;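 active = percent inhibition above the cutoff of mean plus 3 SD of all tested compounds, set per screening campaign, cut at about 20% in these data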;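 note: 0% = DMSO wells and 100% = biotin wells as full block of FRET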
#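 system = GST-tagged NR2E3 plus biotinylated RetCOR corepressor | input = 1.35 nM GST-NR2E3 | also added = 7 nM biotin-RetCOR | schedule = 5 h incubation at 4 °C | measured by = TR-FRET with europium anti-GST and streptavidin-D2, 340 nm excitation | read-out = percent loss of FRET ratio relative to control wells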
# GASC-1 inh – human JMJD2C demethylase inhibition. inhibition, % at 2.35 µM. AID 2099. GST-JMJD2C(1-420) H3K9me3 demethylation, DELFIA europium. hit rate 0.069% among 330,000. Q9H3R0;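 active = more than half of a compound's replicate wells show inhibition beyond 50%, single wells judged on their own value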;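 note: signal counts dimethyl H3K9 product captured on neutravidin plate; 0% = median of DMSO wells and 100% = 0.3 times that DMSO median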
# DAX1 inh-1 – inhibits human nuclear receptor DAX1. P51843. HEK293 Gal4-DAX1 luciferase reporter, luminescence. inhibition, % at 6.75 µM. hit rate 0.99% among 340,000;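 active = inhibition above the mean over all tested compounds plus 3 SD, cut at about 4.2% in these data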;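 note: 0% = DAX1-transfected cells with DMSO and 100% = empty-vector control cells with DMSO; inhibition shows as a rise in luminescence from relieved DAX1 repression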
# Target sequence (P51843 207-470 limits assumed): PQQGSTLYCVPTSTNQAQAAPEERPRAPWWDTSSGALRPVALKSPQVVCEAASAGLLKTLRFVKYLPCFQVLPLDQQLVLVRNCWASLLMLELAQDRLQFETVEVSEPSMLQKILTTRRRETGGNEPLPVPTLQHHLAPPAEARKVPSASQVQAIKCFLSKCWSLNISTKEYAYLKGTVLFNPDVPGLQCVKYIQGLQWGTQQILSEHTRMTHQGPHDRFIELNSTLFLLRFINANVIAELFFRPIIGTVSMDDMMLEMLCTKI
# DAX1 inh-2 – inhibitors of DAX1 repression of SF-1 activated StAR promoter | HEK293T StAR-luciferase reporter, SF-1/DAX-1 repression relief | inhibition, % at 6.8 µM | hit rate 1.1% among 370,000 | AID 652010;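 active = inhibition above the mean over all tested compounds plus 3 SD, cut at about 3.6% in these data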;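 note: 0% = DAX-1 cells with DMSO and 100% = cells lacking DAX-1 with DMSO; higher inhibition means more luminescence from relief of DAX-1 repression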
# SMARCA2 conf – SMARCA2 activation, confirmation screen; shares compounds with SMARCA2 activ; MG213 cells, MMTV-luciferase with dexamethasone, luminescence, overnight; MG213 cells expressing E1A, Rb sequestered; DMSO wells 0%, reference activator 100%; activation, % at 9.1 µM; hit rate 30% among 3,500; AID 652260;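 active = activation above its plate's cutoff, the mean activation of tested wells plus 3 SD, cut at about 7.9% in these data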
# GAL4-VP16 Luc – activates GAL4-VP16 luciferase, flagging SMARCA2 activator hits. shares compounds with SMARCA2 activ. HEK293 GAL4-VP16 pG5luc reporter, luciferase luminescence; scaled: DMSO wells 0%, SAHA wells 100%. activation, % at 9.1 µM. hit rate 41% among 3,500;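 active = activation above the solvent-only control well mean plus 3 SD, averaged across control plates, cut at about 5.2% in these data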
# Starred values were filed as active, the others as inactive; ? = inconclusive; nt = no result shown.
SMILES,NR2E3 ag-1,SMARCA2 activ,NR2E3 ag-2,GASC-1 inh,DAX1 inh-1,DAX1 inh-2,SMARCA2 conf,GAL4-VP16 Luc
CCOC(=O)CC1C(=O)NCCN1C(=O)c1ccc(C)cc1 (stereo not drawn),-17,0,-3,2,1,0,nt,nt
COc1ccccc1-c1nnc2n1N=C(c1ccc(O)c(O)c1)CS2,53,nt,0,8,0,nt,nt,nt
COc1ccc(CCn2c(SCCN3CCCCC3)nc3ccccc3c2=O)cc1OC,2,13*,1,3,0,0,2,2
CC(C)c1ccc(OCc2ccc(C(=O)N3CCCC3)o2)cc1,-112,2,0,5,0,0,nt,nt
O=C(O)c1cc(N/N=C2/CC(c3ccccc3)Oc3ccccc32)ccc1Cl (stereo not drawn),-14,10*,5,2,1,1,3,2
COC(=O)c1ccc(NN=Nc2ccc(C)cc2)cc1,-122,2,-3,9,-2,3,nt,nt
COc1cccc2cc(C(=O)OCC(=O)NCc3ccc4c(c3)OCO4)c(=O)oc12,-14,11*,5,-10,3,1,6,5
CCc1ccn2cc(-c3ccc4c(c3)OCO4)nc2c1,-86,-5,2,-4,nt,0,nt,nt
Fc1ccc(-c2n[nH]c(=S)n2N=Cc2cccc(OCc3ccccc3)c2)cc1,nt,9.9*,nt,nt,nt,0,4,1
Cc1ccc(-c2csc(N)n2)cc1,-57,4,nt,nt,2,2,nt,nt
COc1ccc(CNS(=O)(=O)/C=C/c2ccc(F)cc2CNC(=O)OC(C)(C)C)cc1,nt,-4,nt,nt,nt,-2,nt,nt
Nc1nc(-c2ccc(Cl)cc2)cs1,nt,9.1*,nt,nt,nt,3,7,1
CCS(=O)(=O)c1ccc(O)c(NC(=O)COc2ccc(OC)cc2)c1,9,8.1*,-3,0,0,0,-2,-1
CN1CC=C(c2ccc(C(F)(F)F)cc2)N(c2ccccc2)C1=O,nt,0,nt,nt,nt,0,nt,nt
Cc1n[nH]c(=S)n1/N=C/c1ccc(OCc2ccc(Cl)cc2Cl)cc1,-116,13*,2,-8,4,0,0,3
CCSc1nnc(NC(=O)c2csc(C)c2)s1,-36,8.1*,2,101,1,1,5,8.8*
Fc1ccccc1-c1n[nH]c(=S)n1N=Cc1cccc(OCc2ccccc2)c1,nt,-4,nt,nt,nt,-2,nt,nt
COC(=O)[C@@H]1N=C(c2ccc(OC)cc2)O[C@]12C(=O)N(Cc1cn(Cc3ccccc3)nn1)c1cccc(Cl)c12,nt,-4,nt,nt,nt,-1,nt,nt
NC(=O)c1ncn([C@@H]2O[C@H](CNCc3cc(Br)ccc3OCc3ccccc3)[C@@H](O)[C@H]2O)n1,-13,16*,nt,nt,0,-1,-5,0
O=C(Oc1c(CN2CCOCC2)cc(Cl)c2cccnc12)c1ccccc1,-61,35*,-2,26,-2,-1,11*,-2
COc1ccc(-c2nc3c(C(=O)NCCN(C)C)cccc3c3ccccc23)cc1,-9,12*,nt,nt,2,-2,26*,1
COc1cccc(-c2cc(C(F)(F)F)nc(-n3cc(Cl)cn3)n2)c1,-10,-6,0,7,-1,0,nt,nt
Cc1occc1C(=O)N/N=C/c1cnn(C)c1C,-107,8.8*,2,?,2,3,4,5
CCc1ccc2[nH]c(=O)c(CN(CCN(CC)CC)C(=O)Nc3ccccc3OC)cc2c1,9,9.0*,0,11,2,1,-1,1
C[C@H]1COc2cc(Br)ccc2S(=O)(=O)N1Cc1cn(CCC2OCCO2)nn1,nt,-5,nt,nt,nt,0,nt,nt
SMILES,NR2E3 ag-1,SMARCA2 activ,NR2E3 ag-2,GASC-1 inh,DAX1 inh-1,DAX1 inh-2,SMARCA2 conf,GAL4-VP16 Luc
Cn1c(NCc2ccccc2O)nc2ccccc21,-119,2,2,14,2,2,nt,nt
Cc1nc(Cl)c2c(n1)NC(=O)CO2,-13,12*,4,7,nt,0,0,1
COC(=O)c1ccc2nc(NC(=O)C3CC3)sc2c1,-72,12*,0,16,1,0,8.7*,5.3*
O=C(COC(=O)CC1CCCC1)Nc1cc2c(cc1Cl)C(=O)c1ccccc1C2=O,-82,8.1*,1,7,2,3,8.6*,14*
CCOC(=O)/C=C(\C)N1N=C(c2ccccc2)CC1c1ccccc1 (stereo not drawn),-78,8.3*,-2,2,3,2,3,9.2*
Cc1csc(NC(=O)c2ccc[nH]c2=O)n1,-150,9.1*,2,0,1,2,13*,9.8*
CC(=O)c1ccc(/C=C/c2nc3ccccc3n2C)o1,-116,8.8*,7,-50,nt,2,23*,12*
Cc1cccc(NC(=O)Nc2nnc(N3CCCCC3C)s2)c1C (stereo not drawn),-17,8.0*,1,-5,0,1,-2,2
O=C(N/N=C/c1cccs1)c1ccccn1,-90,10*,-1,-3,2,3,9.6*,8.9*
Oc1ccccc1C=Nc1ccccc1-c1nc2ccccc2[nH]1,-62,8.3*,4,6,3,2,5,11*
COc1cccc(C(=O)n2ccc3ccc(-c4ccc5ccn(Cc6ccc(C#N)cc6)c5c4)cc32)c1,nt,-2,nt,nt,nt,-1,nt,nt
Cc1ccccc1-c1cc2nc(NCCOc3ccccc3Cl)n(C)c(=O)c2s1,-18,-4,nt,nt,nt,0,nt,nt
CCOC(=O)c1ccc(COc2ccc(C(C)C)cc2)o1,-204,10*,2,4,2,4,13*,14*
CN1Cc2nnn(Cc3ccccc3)c2-c2cc(F)ccc2S1(=O)=O,nt,2,nt,nt,nt,1,nt,nt
COC(=O)[C@@]12CCCCC3=C1N(CCC3)C(=O)[C@H]2CC(=O)N1CCN(C(=O)C2CC2)CC1,nt,-3,nt,nt,nt,0,nt,nt
O=C(Nc1ccc(Oc2ccccc2)cc1)C1CCN(c2nnc(-n3cccc3)s2)CC1,nt,-6,nt,nt,nt,-1,nt,nt
CC(=O)N1CCN(c2ccc(N3CCN(Cc4ccccc4)[C@@H](C)C3)c(C)c2)[C@@H](C)C1,nt,-3,nt,nt,nt,-1,nt,nt
COc1ccccc1Nc1nnc(SCC(=O)NC2CCCC2)s1,11,-4,-1,nt,0,0,nt,nt
O=C(N/N=C1\CCc2ccccc21)c1ccccc1O,-74,10.0*,-1,5,0,4.4*,5,7.4*
COc1ccc(NS(=O)(=O)c2cccc(C(=O)NNC(=O)CNC(=O)c3ccccc3F)c2)cc1,-5,8.2*,-2,119,-1,-1,-4,0

# High-throughput results from PubChem BioAssay.
